# The sample as a whole holds a higher share of hits than the screen did.
# CHOP inhibitor: blocks CHOP induction under ER stress | inhibition, % at 10 µM | 220,000 compounds, 3.8% hits | CHO-K1 CHOP-promoter luciferase, tunicamycin-induced, 15-18 h | AID 2732;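 active means compounds that reduced the stress-induced luciferase reporter signal by more than about 70% of percent inhibition, limit read from the data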;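 further: 0% = tunicamycin plus vehicle and 100% = wells without tunicamycin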
# XBP1 UPR activ: activators of adaptive arm of unfolded protein response (XBP1); activation, % at 20 µM; 330,000 compounds, 0.33% hits; CHO-XBP1 luciferase reporter, IRE1-XBP1 UPR activation, luminescence; percent of tunicamycin response, DMSO as zero;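 active means versus positive control, 20 µM dose yields 30% or more activation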;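 further: 100% = tunicamycin at 10 µg/mL and 0% = DMSO only wells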
#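 Material – CHO cell line with stable XBP1 luciferase reporter · Buffer or medium – F12 plus 10% FBS · Compound – single point, 20 µM final compound, 1% DMSO · Schedule – 16-18 h cell attachment at 37 °C, then 6 h compound exposure · Signal – Steady-Glo luminescence read · Benchmarks – high control tunicamycin 10 µg/mL final, low control DMSO vehicle only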
# Tb MetRS inh: blocks T. brucei methionyl-tRNA synthetase activity; purified T. brucei MetRS, ATP depletion, Kinase-Glo luminescence; inhibition, % at 11.9 µM; 360,000 compounds, 0.4% hits;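 active means inhibition above a per-plate cutoff of the control wells' mean inhibition plus 3 SD, cut at about 5.5% in these data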;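 further: 0% = DMSO wells median and 100% = median of wells with control inhibitor compound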
#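 System: purified T. brucei MetRS enzyme / Detection: Kinase-Glo luciferase luminescence reporting remaining unconsumed ATP / Medium: HEPES buffer with MgCl2, KCl, DTT, spermine, BSA, pyrophosphatase / Replication: singlicate, one well per compound / Evaluation: percent inhibition relative to median high and low control wells / Schedule: 2 h aminoacylation at 25 °C after 15 min preincubation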
# V-ATPase pH: alters yeast V-ATPase proton transport; S. cerevisiae, pHLuorin cytosolic pH fluorescence; response, % at 10 µM; 350,000 compounds, 0.37% hits; in the data active means response mostly above about 7.3%, no sharp cut-off; inactive means mostly below about 5.4%; further: actives read high
# UPR CHOP act: apoptotic UPR (CHOP) activation | CHO-CHOP luciferase reporter, luminescence; percent of tunicamycin response over DMSO baseline | activation, % at 10 µM | 330,000 compounds, 0.34% hits;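 active means at 10 µM dose, activation of 40% or more, normalized to positive control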;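 further: 100% = tunicamycin at 10 µg/mL and 0% = DMSO alone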
#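 Dosing – one dose, 10 µM in 0.5% DMSO · System – CHO-CHOP cells, stable luciferase reporter of PERK-eIF2a-CHOP signalling · Input – 500 cells/well · Control set – tunicamycin 10 µg/mL final as positive, DMSO-only wells as negative · Timing – 6 h compound treatment, 37 °C · Measure – % activation vs tunicamycin · Technique – luminescence read with Steady-Glo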
# CHOP inh conf: confirmation of CHOP induction inhibitors. shares compounds with CHOP inhibitor. CHO-CHOP promoter luciferase reporter, tunicamycin-induced, luminescence. inhibition, % at 10 µM. 2,100 compounds, 45% hits;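 active means mean of three repeat readings of reporter signal inhibition above a set limit, cut at about 70% in these data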;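 further: 0% = tunicamycin plus vehicle and 100% = wells lacking tunicamycin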
# Starred values were filed as active, the others as inactive; x = not tested or not shown.
SMILES,CHOP inhibitor,XBP1 UPR activ,Tb MetRS inh,V-ATPase pH,UPR CHOP act,CHOP inh conf
CSCCC1NC2(C(=O)Nc3c(C)cc(Cl)cc32)[C@@H]2C(=O)N(C3CCCC3)C(=O)[C@H]12 (stereo partly drawn),104*,-3,0,-4,1,34
Cc1cc(C)c2nc(-c3ccccn3)cc(C(=O)Nc3cc(C)on3)c2c1,101*,8,0,-6,0,99*
O=S1(=O)C=C(Sc2nc3ccccc3s2)c2ccccc21,x,-4,x,x,-11,115*
Cn1c(=O)c2ncn(CC(=O)Nc3nc(-c4ccc(Cl)cc4)cs3)c2n(C)c1=O,100*,0,-1,-4,2,61
O=c1oc(-c2ccccc2)cc2ccccc12,x,x,-2,x,x,x
NC(=S)n1[nH]c(-c2ccc([N+](=O)[O-])cc2)c(N=Nc2ccc(Cl)cc2)c1=O,107*,x,0,0,x,114*
Cc1ccc(C2(C(F)(F)F)NC(=O)N3C(=C2C#N)Nc2ccccc23)cc1 (stereo not drawn),107*,0,0,5,2,37
O=C(O)c1ccccc1-c1nc2ccccc2[nH]1,-18,-1,-1,-1,3,x
C=CCn1c(SCC(=O)NCc2ccco2)nc2ccccc2c1=O,26,0,-1,-1,1,x
COc1ccccc1C(=O)Nc1nc(C)cc(C)n1,x,-2,0,2,1,x
CCN1C/C(=C/c2ccc(OC)c(O)c2)C(=O)/C(=C/c2ccc(OC)c(O)c2)C1,100*,-8,-1,9,38,97*
COc1ccc(C(=O)Nc2nnc(-c3ccco3)s2)cc1,107*,-10,0,2,-7,73*
Cc1cc(=O)n2nc(N3CCCC(C(=O)NCCCN4C(C)CCCC4C)C3)sc2n1 (stereo not drawn),x,x,0,-2,x,x
Oc1ccccc1CNc1cnc2ccccc2c1,50,-3,-1,-3,7,x
CCOC(=O)Cc1cc(-c2ccc(O)cc2)nc2ccc3ccccc3c12,101*,7,0,0,6,96*
CCOc1ccc(/C=N/NC(=O)c2cc(-c3ccco3)nc3ccccc23)cc1,104*,28,-1,-1,5,95*
Cn1c(=O)cc(SCC(=O)NCCC2=CCCCC2)c2ccc(Cl)cc21,97*,3,-1,-3,0,90*
O=C(CCCN1C(=O)/C(=C\c2ccccc2)SC1=S)Nc1ccc(O)cc1,98*,-1,-1,1,1,18
CCOc1cc(S(=O)(=O)Nc2cc(C)cc(C)c2)ccc1Cl,106*,-1,-1,0,-1,117*
O=S(=O)(/C=C/C=C/S(=O)(=O)c1ccccc1)c1ccccc1,x,x,-1,-3,x,x
COc1cc2c(cc1OC)C(CNC(=O)C=Cc1ccccc1)C2 (stereo not drawn),x,x,0,-4,x,x
COc1ccc2[nH]c(=O)c3c(c2c1)OC(C)(C)C=C3,57,-5,-1,-1,-3,x
Cc1nc2c(ccc3nc(NC(=O)c4ccc5c(c4)OCCO5)sc32)s1,100*,3,-1,-2,3,43
COc1cc(C(=O)NCC2CCCN2S(=O)(=O)c2cccs2)cc(OC)c1OC (stereo not drawn),x,4,0,-3,2,x
CS(=O)(=O)c1ccc(Sc2nc3ccccc3s2)c([N+](=O)[O-])c1,6,-2,0,1,2,x
O=C(NC(Nc1nc2ccc([N+](=O)[O-])cc2s1)(C(F)(F)F)C(F)(F)F)c1ccccc1Cl,97*,-1,1,-2,25,125*
CCC(C)N1CC(O)=C(c2nc3ccccc3[nH]2)C1=N (stereo not drawn),-23,4,0,-1,1,x
Clc1ccc(Cn2c(-c3cccnc3Cl)nc3ccccc32)c(Cl)c1,22,-2,-1,2,2,x
COc1cc(-c2nc3cnccn3c2Nc2ccc(C(C)C)cc2)ccc1O,110*,21,0,0,4,28
CC1CCc2c(sc3ncn(CC(=O)N=Nc4c(O)[nH]c5ccccc45)c(=O)c23)C1 (stereo not drawn),105*,0,0,3,0,113*

# Compound activity (PubChem)
